As a reminder, the IC50 is the concentration needed to halve the response being measured.

Results on 36 compounds are retold here after ChEMBL document CHEMBL2086324, “Synthesis and antimalarial activity of new haemanthamine-type derivatives” (Bioorg Med Chem, 2012).

Structures are written as SMILES. Some results are limits rather than exact numbers.

This experiment relates to Plasmodium falciparum. Kind of experiment: Antiplasmodial activity against chloroquine-sensitive Plasmodium falciparum F-32 Tanzania assessed as inhibition of parasitemia after 3 days. The format is functional, organism-based. The following applies: 72 h. Put shortly:
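P. falciparum grown in glucose-enriched RPMI 1640 with 10% human serum, 37 °C. After 24 h the medium was replaced with fresh medium containing compound in DMSO at 0.1, 1 and 10 µg/mL, and incubation continued 48 h. Parasitemia was counted by blood smear per well on day 3 against control. IC50 was read graphically from concentration vs percent inhibition. Chloroquine 0.04 µM served as positive control.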

With `O[C@@H]1C=C[C@@]23c4cc5c(cc4CN(C[C@H]2O)[C@H]3C1)OCO5`, the IC50 stood at 13.2 µM.

As for `COC1c2cc3c(cc2[C@@]24C=C[C@@H](OC)C[C@@H]2N1C[C@H]4O)OCO3` (stereo partly specified), the IC50 stood at 75.5 µM.

Turning to `CO[C@@H]1C=C[C@@]23c4cc5c(cc4CN(C[C@H]2OC(C)=O)[C@H]3C1)OCO5`, the IC50 was 75.8 µM.

Consider `C=Cc1ccc(C(=O)O[C@@H]2CN3Cc4cc5c(cc4[C@]24C=C[C@@H](OC)C[C@H]34)OCO5)cc1`, for which the IC50 was more than 100 µM.

For the compound `CO[C@@H]1C=C[C@@]23c4cc5c(cc4CN(C[C@H]2OC(=O)c2cccnc2)[C@H]3C1)OCO5`, the IC50 came to 51.7 µM.

As for `CO[C@@H]1C=C[C@@]23c4cc5c(cc4CN(C[C@H]2OC(=O)c2ccc(Br)cc2)[C@H]3C1)OCO5`, the IC50 was found to be 43.3 µM.

As for `CO[C@@H]1C=C[C@@]23c4cc5c(cc4CN(C[C@H]2OC(=O)C(C)C)[C@H]3C1)OCO5`, the IC50 was 56.6 µM.

In the case of `C=CC(=O)O[C@@H]1CN2Cc3cc4c(cc3[C@]13C=C[C@@H](OC)C[C@H]23)OCO4`, the IC50 was determined as 8.4 µM.

Consider `CO[C@@H]1C=C[C@]23c4cc5c(cc4CN([C@H]2C1)[C@H]1O[C@H]13)OCO5`, for which the IC50 is 1.6 µM.

For the compound `CO[C@@H]1C=C[C@]23C(=O)CN(Cc4cc5c(cc42)OCO5)[C@H]3C1`, the IC50 came to 73.5 µM.

Turning to `CO[C@@H]1C=C[C@]23/C(=N/O)CN(Cc4cc5c(cc42)OCO5)[C@H]3C1`, the IC50 was found to be 95.5 µM.

For the compound `Oc1cc2c(cc1O)[C@@]13C=C[C@@H](O)C[C@@H]1N(C2)C[C@H]3O`, the IC50 amounted to 13.4 µM.

On to `CO[C@@H]1C=C[C@@]23c4cc5c(cc4C[N+]([O-])(C[C@H]2O)[C@H]3C1)OCO5`, for which the 50% inhibitory concentration (IC50) is more than 100 µM.

In the case of `CO[C@@H]1CC[C@@]23c4cc5c(cc4CN(C[C@H]2O)[C@H]3C1)OCO5`, the IC50 came to 9.9 µM.

Take `CO[C@H]1C[C@@H]2N3Cc4cc5c(cc4[C@@]2([C@H](O)C3)[C@@H](Br)[C@@H]1Br)OCO5`: the IC50 amounted to 6.5 µM.

On to `CO[C@H]1C[C@@H]2N3Cc4cc5c(cc4[C@@]2([C@H](O)C3)[C@@H](O)[C@@H]1Br)OCO5`, for which the IC50 came to 62.6 µM.

As for `CO[C@H]1C[C@@H]2N3Cc4cc5c(cc4[C@@]2([C@H](O)C3)[C@@H](Br)[C@@H]1O)OCO5`, the IC50 came to 72.6 µM.

In the case of `CN(C=O)Cc1cc2c(cc1-c1ccc(O)cc1)OCO2`, the IC50 turned out to be 73.4 µM.

Regarding `CCN(C=O)Cc1cc2c(cc1-c1ccc(O)cc1)OCO2`, the IC50 was more than 100 µM.

For `CO[C@@H]1C=C[C@@]23c4cc5c(cc4C(OC(C)=O)N(C[C@H]2OC(C)=O)[C@H]3C1)OCO5` (stereo partly specified), the IC50 stood at 52.3 µM.

For the compound `CO[C@@H]1C=C[C@@]23c4cc5c(cc4C(OC(=O)c4cccnc4)N(C[C@H]2O)[C@H]3C1)OCO5` (stereo partly specified), the IC50 amounted to 7.1 µM.

For the compound `CO[C@@H]1C=C[C@@]23c4cc5c(cc4C(OC(=O)c4ccc(Br)cc4)N(C[C@H]2OC(=O)c2ccc(Br)cc2)[C@H]3C1)OCO5` (stereo partly specified), the IC50 stood at 2.9 µM.

For the compound `CO[C@@H]1C=C[C@@]23c4cc5c(cc4C(OC(=O)C(C)C)N(C[C@H]2OC(=O)C(C)C)[C@H]3C1)OCO5` (stereo partly specified), the IC50 was found to be 52.5 µM.

Regarding `CO[C@@H]1C=C[C@@]2(c3cc4c(cc3C=O)OCO4)C(=O)C=N[C@H]2C1`, the IC50 stood at 76.6 µM.

Turning to `Oc1cc2c(cc1O)[C@@]13C=C[C@@H](O)C[C@@H]1N(C[C@H]3O)C2O` (stereo partly specified), the IC50 is 72.1 µM.

On to `OC1c2cc3c(cc2[C@@]24C=C[C@H]5C[C@@H]2N1C[C@H]4O5)OCO3` (stereo partly specified), for which the IC50 worked out at 84.2 µM.

Take `CC(=O)O[C@@H]1C=C[C@@]23c4cc5c(cc4CN(C[C@H]2OC(C)=O)[C@H]3C1)OCO5`: the IC50 was more than 100 µM.

Turning to `COC(C(=O)O[C@@H]1C=C[C@@]23c4cc5c(cc4CN(C[C@H]2OC(=O)C(OC)c2ccccc2)[C@H]3C1)OCO5)c1ccccc1` (stereo partly specified), the IC50 came out at 5.1 µM.

Regarding `O=C(O[C@@H]1C=C[C@@]23c4cc5c(cc4CN(C[C@H]2OC(=O)c2cccnc2)[C@H]3C1)OCO5)c1cccnc1`, the IC50 was determined as 0.8 µM.

As for `O=C(O[C@@H]1C=C[C@@]23c4cc5c(cc4CN(C[C@H]2OC(=O)c2ccc(Br)cc2)[C@H]3C1)OCO5)c1ccc(Br)cc1`, the IC50 was found to be 3 µM.

On to `CC(C)C(=O)O[C@@H]1C=C[C@@]23c4cc5c(cc4CN(C[C@H]2OC(=O)C(C)C)[C@H]3C1)OCO5`, for which the IC50 worked out at 7 µM.

Take `COc1cc2c(cc1O)CN1CC[C@@]23C=CC(O)C[C@H]13` (stereo partly specified): the IC50 stood at 91.5 µM.

For `CO[C@@H]1C=C[C@@]23c4cc5c(cc4CN(C[C@@H]2O)[C@H]3C1)OCO5` [(+)-HAEMANTHAMINE], the half-inhibitory concentration (IC50) worked out at 1.3 µM.

Consider `C1=C[C@@]23c4cc5c(cc4CN4C[C@H]2O[C@@H]1C[C@H]43)OCO5` [APOHAEMANTHAMINE], for which the IC50 is 92.9 µM.

Consider `CO[C@@H]1C=C[C@@]23c4cc5c(cc4[C@@H](O)N(C[C@H]2O)[C@H]3C1)OCO5` [HAEMANTHIDINE], for which the IC50 came out at 1.2 µM.

As to `O[C@@H]1C=C[C@]23CCN(Cc4cc5c(cc42)OCO5)[C@H]3C1` [VITTATINE], the IC50 is 7.3 µM.
